Screening results deposited in PubChem by several laboratories.
MLLE-PAM2 inh: inhibitors of PABP1 MLLE–PAM2 peptide binding, primary screen, biochemical, fluorescence polarization, FITC-PAM2, GST-MLLE; Polyadenylate-binding protein 1 (Homo sapiens), P11940; inhibition, % at 20 µM; 360,000 tested, 0.36% active; AID 588489, 2011; in the data active = inhibition above about 35%, passing the limit was not always enough
Target sequence (P11940 whole entry, looked up): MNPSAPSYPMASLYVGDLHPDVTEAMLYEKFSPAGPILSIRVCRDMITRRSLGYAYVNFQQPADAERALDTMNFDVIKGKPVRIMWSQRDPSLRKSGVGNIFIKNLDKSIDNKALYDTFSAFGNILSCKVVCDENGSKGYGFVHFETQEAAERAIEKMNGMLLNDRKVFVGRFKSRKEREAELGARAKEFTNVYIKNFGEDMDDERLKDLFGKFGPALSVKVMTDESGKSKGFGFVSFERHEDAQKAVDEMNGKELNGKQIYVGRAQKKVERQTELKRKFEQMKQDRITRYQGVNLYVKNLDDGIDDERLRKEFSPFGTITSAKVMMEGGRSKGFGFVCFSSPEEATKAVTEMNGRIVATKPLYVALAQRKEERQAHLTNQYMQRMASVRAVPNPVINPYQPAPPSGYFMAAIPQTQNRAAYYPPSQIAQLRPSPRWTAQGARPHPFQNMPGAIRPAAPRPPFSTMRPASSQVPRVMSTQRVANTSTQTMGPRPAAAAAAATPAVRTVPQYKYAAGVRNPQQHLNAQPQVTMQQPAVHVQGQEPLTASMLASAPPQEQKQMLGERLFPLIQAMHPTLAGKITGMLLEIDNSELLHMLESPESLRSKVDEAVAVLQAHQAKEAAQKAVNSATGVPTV
IMP-1 inhibitor: IMP-1 metallo-beta-lactamase inhibitors, primary screen, biochemical, epi-absorbance readout, Pseudomonas aeruginosa enzyme; metallo-beta-lactamase IMP-1 (Pseudomonas aeruginosa); purified IMP-1, nitrocefin hydrolysis, epi-absorbance fluorescence; AID 1556, 2009; inhibition, % at 5.6 µM; 290,000 tested, 0.45% active;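 active = inhibition above the mean plus 3 SD of all compounds in the same screening run, cut at about 4.5% in these data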
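System: purified IMP-1; amount: IMP-1 0.2 nM before substrate addition; compound: single dose, 5.6 µM; times: 25 °C, 15 min preincubation, 25 min reaction; signal: Epi-absorbance via hydrolysed-nitrocefin quenching of white-plate fluorescence, 480/530 nm, EDTA stop; benchmarks: DMSO with and without IMP-1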
eIF4H FP inh: human eIF4H binding inhibitors, primary screen, translation initiation inhibitor project, biochemical, uHTS, fluorescence polarization | Eukaryotic translation initiation factor 4H (Homo sapiens), Q15056 | eIF4H fluorescence polarization binding assay | inhibition, % at 35 µM | 290,000 tested, 0.94% active;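 note: calls also rest on retests at 20 µM and on dose response follow-up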
PABP polyA inh: PABP poly(A) RNA binding inhibitors, primary screen, biochemical, fluorescence polarization, uHTS; Polyadenylate-binding protein 1 (Homo sapiens), P11940; calls only at 35 µM; 290,000 tested, 1% active;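 note: calls also rest on retests at 20 µM and on dose response follow-up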
VIM-2 inh: VIM-2 metallo-beta-lactamase inhibitors, primary screen, biochemical, epi-absorbance readout, Pseudomonas aeruginosa enzyme; purified VIM-2, nitrocefin hydrolysis, epi-absorbance fluorescence; inhibition, % at 5.6 µM; 290,000 tested, 0.89% active;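 active = inhibition above the mean of all tested compounds plus 3 SD, cutoff set per screening run, cut at about 7.5% in these data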;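 note: red hydrolysis product quenches plate fluorescence so inhibitors raise well fluorescence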
Hits are given with their value; i = inactive; ? = inconclusive; nt = not tested or not shown; + = active, no number. Rows were chosen to be rich in hits. Some 2.2% of all compounds tested hit in one or more screens of this group. Unless noted, the rule behind the calls is not given here.

SMILES	MLLE-PAM2 inh	IMP-1 inhibitor	eIF4H FP inh	PABP polyA inh	VIM-2 inh
O=C(CN(C(=O)c1csnn1)c1ccc(F)c(Cl)c1)NCc1ccc2c(c1)OCO2	i	i	i	i	i
CO/N=C(\C(=O)N[C@@H]1C(=O)N2C(C(=O)O)=C(COC(N)=O)CS[C@H]12)c1ccco1	i	i	5.6	+	i
CC(C)CNC(=S)N1CCC(NC(=O)c2ccco2)CC1	i	i	i	i	i
CCOC(=O)COc1cnc2ccccc2n1	i	i	i	i	i
Cc1[nH]ccc2cc3nc4ccccc4c3cc12	i	nt	nt	nt	nt
CC(=O)c1cccc(NC(=O)COc2cc(C)on2)c1	i	nt	nt	nt	nt
COc1ccc(S(=O)(=O)N2CCN(C(=O)c3cc(C)on3)CC2)cc1	i	nt	nt	nt	nt
O=c1cc(-c2ccccc2Cl)oc2ccc([N+](=O)[O-])c(O)c12	i	i	i	i	i
CC(C)(C)CCN1CCC(CN2CCNC(=O)C2=O)CC1	i	nt	nt	nt	nt
S=c1[nH]nc(C2CCCCC2)n1/N=C/c1ccccc1Cl	i	i	i	i	i
Cc1onc(-c2ccccc2)c1C(=O)NC(=S)NNC(=O)c1ccncc1	42	i	i	i	i
CCn1c(=N)c(C(N)=O)cc2c(=O)n3cccc(C)c3nc21	nt	i	nt	nt	7.9
CC(=O)Nc1c(O)nc(SCC(=O)Nc2c(C)cccc2C)[nH]c1=O	i	7.3	i	i	i
CCOC(=O)COc1c(OC)cc(Cl)cc1C1Nc2ccccc2C(=O)N1c1cccc(C)c1 (stereo unspecified)	i	5.6	i	i	i
Nc1cccc(/C=C/c2ccncc2)c1	i	i	i	i	i
COc1cc(/C=N/NC(=O)CSc2n[nH]c(=O)[nH]c2=O)cc(OC)c1O	i	i	i	+	i
COc1ccc(-c2nn(C)c(=O)c3ccccc23)cc1CNS(C)(=O)=O	i	i	i	i	8.5
COc1ccc(C2NCCc3sccc32)cc1 (stereo unspecified)	i	i	i	i	i
O=C1CSC(=S)N1N=Cc1ccccc1O	i	nt	nt	nt	nt
COc1cccc(OCCNc2cc(N3CCCCC3)ccc2[N+](=O)[O-])c1	i	47	i	i	i
CC(Sc1nnc(-c2cccnc2)n1N)C(=O)NCCC1=CCCCC1 (stereo unspecified)	i	nt	nt	nt	nt
Cc1ccc(O)c(Nc2c3ccccc3nc3ccccc23)c1	i	i	i	i	9.2
CCOC(=O)C1=C(COC(=O)CCc2ccccc2)NC(=O)NC1C (stereo unspecified)	i	nt	nt	nt	nt
C[C@H](O)[C@@H]1C(=O)N2CCc3c([nH]c4ccccc34)[C@@H]2C[C@@H]1N(C)C(=O)NC1CCCCC1	i	nt	nt	nt	nt
Cc1ccc(C)c(NC(=O)C2CCCN(S(=O)(=O)c3c(C)nn(C)c3C)C2)c1 (stereo unspecified)	i	i	i	i	i
SMILES	MLLE-PAM2 inh	IMP-1 inhibitor	eIF4H FP inh	PABP polyA inh	VIM-2 inh
Oc1cccc(C(=S)N2CCCCC2)c1	38	i	i	i	i
COCCCNC(=O)c1cc2c(=O)n(C)c3ccccc3c2n1C	i	i	i	i	7.8
Cc1cc(-c2n[nH]c(=S)n2CC(C)C)cs1	i	i	i	i	8.6
COc1ccc(C(=O)Nc2ccc(C(=O)Nc3cccnc3)cc2)cc1	i	i	i	i	i
COCCCn1c(=N)c(C(N)=S)cc2c(=O)n3cccc(C)c3nc21	i	nt	nt	nt	nt
CC1=C(C#N)C(/C=N/OCc2ccc(Cl)cc2)CC(=O)N1 (stereo unspecified)	i	i	i	i	8.8
CCOc1cccc(=O)c2c(C)n(Cc3ccco3)c(C)c12	i	i	95	+	i
N#CC12C(N)=NC3(OCCO3)C1(C#N)C1=C(CCC1)NC2c1ccccc1 (stereo unspecified)	i	i	i	i	i
Cc1cc(/C=C2\SC(=S)NC2=O)c(C)n1-c1ccccc1	i	i	i	i	i
COc1ccc(CNC(=O)CCNC(=O)c2ccco2)cc1OC	i	nt	nt	nt	nt
Nc1n[nH]c2cc(=O)n(-c3ccc(Cl)cc3)nc12	i	i	99	+	i
O=C(CN1C(=O)NC2(CCCCC2)C1=O)Nc1cccc(S(=O)(=O)N2CCCC2)c1	i	nt	nt	nt	nt
COc1ccccc1N1C(=O)N(C(C)=O)C2C1Nc1ccccc1N2C (stereo unspecified)	i	i	78	+	i
Cc1ccc(-c2csc3nc(CN(C)Cc4ccccc4)[nH]c(=O)c23)cc1	i	i	98	+	i
O=C(OCc1nc2ccsc2c(=O)[nH]1)c1ccccc1	i	nt	nt	nt	nt
Nc1c2c(nc3c1CCCC3)CCCC2 (tested in a mixture with another compound)	i	i	i	i	i
CCOc1ccc(C(=O)N/N=C/c2ccc(-c3ccc(S(=O)(=O)Nc4ncccn4)cc3)o2)cc1	i	i	69	+	i
C[C@@H]1CN([C@@H](C)CO)C(=O)CCCn2cc(nn2)CO[C@H]1CN(C)C(=O)c1cc(-c2ccccc2)on1	i	nt	nt	nt	nt
CC(C)(C)Cc1nnc(NS(=O)(=O)Cc2ccccc2)s1	i	i	i	i	9.0
Nc1cc(C(=O)O)ccc1Nc1ccc(F)c(F)c1	i	i	65	+	i
CCOC(=O)C(OC(=O)c1sc(=S)n(C)c1C)C(C)=O (stereo unspecified)	i	i	i	i	9.2
CC(Oc1ccc2c3c(c(=O)oc2c1)CCCC3)C(=O)NCC(O)c1ccccc1 (stereo unspecified)	i	i	i	i	i
CCN1CCN(c2ccc(NC(=O)CCc3c(C)nc4c(-c5ccccc5)c(C)nn4c3C)cc2)CC1	i	4.9	i	i	i
CCN1/C(=C/c2ccc3cc(C)ccc3[n+]2C)Sc2ccc3sccc3c21	i	18	i	i	i
O=C(O)C1=C(C(=O)Nc2cccc(C(F)(F)F)c2)CCCC1	i	18	i	i	i
CCOc1ccccc1-c1c2cc(O)c(=O)cc-2oc2cc(O)c(O)cc12	i	6.8	?	i	i
CCC1=NN2C(=N)/C(=C/c3ccc(OS(=O)(=O)c4ccccc4)c(OC)c3)C(=O)N=C2S1	i	i	i	i	i
O=C1c2cccc3cccc(c23)C(=O)N1CCN1CCN(C(=S)Nc2ccc(F)cc2)CC1	nt	i	i	i	i
O=C1CCCC2=C1C(c1ccco1)Nc1ccc3ccccc3c12 (stereo unspecified)	i	i	80	+	i
Cc1cccc(OCC(=O)N/N=C/C=C/c2ccco2)c1	i	i	81	i	i
